In ChEMBL document CHEMBL1629612, “Characterization and sequence analysis of extended-spectrum-{beta}-lactamase-encoding genes from Escherichia coli, Klebsiella pneumoniae, and Proteus mirabilis isolates collected during tigecycline phase 3 clinical trials” (2009):
≈ marks a conversion by molar mass, not a printed value.

How the values were obtained:
Type in all cases: functional
Escherichia coli [1] = experiment: Antimicrobial activity against Escherichia coli expressing beta-lactamase AmpC and extended-spectrum beta-lactamase by Etest
In short: (§1)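 Clinical isolates from tigecycline phase 3 trials were received as frozen primary cultures. Serial isolates from one patient were riboprinted, and only the first of identical strains was kept. β-Lactamase genes were assigned by PCR. ESBL confirmation used Etest ESBL strips carrying ceftazidime or cefotaxime, alone and combined with clavulanic acid, following the strip maker's instructions.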

Escherichia coli [2] = experiment: Antimicrobial activity against Escherichia coli expressing beta-lactamase AmpC by Etest; in short: as §1
Klebsiella pneumoniae [3] = experiment: Antimicrobial activity against Klebsiella pneumoniae expressing beta-lactamase CTX by Etest based on multiple determinants
In short: (§2)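 Clinical isolates from tigecycline phase 3 trials were received as frozen primary cultures. Repeat isolates from one patient were riboprinted, and only the first of identical strains was kept. β-lactamase genes were assigned by PCR against control strains, plus isoelectric focusing. ESBL confirmation used Etest ESBL strips carrying ceftazidime or cefotaxime with clavulanic acid, read per the manufacturer's instructions.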

Escherichia coli [4] = experiment: Antimicrobial activity against Escherichia coli expressing beta-lactamase CTX and SHV by Etest; in short: as §1
Escherichia coli [5] = experiment: Antimicrobial activity against Escherichia coli expressing beta-lactamase CTX by Etest based on multiple determinants; in short: as §1
Klebsiella pneumoniae [6] = experiment: Antimicrobial activity against Klebsiella pneumoniae extended-spectrum beta-lactamase producing isolate by Etest; in short: as §2
Proteus mirabilis [7] = experiment: Antimicrobial activity against Proteus mirabilis extended-spectrum beta-lactamase producing isolate by Etest; in short: as §2
Escherichia coli [8] = experiment: Antimicrobial activity against Escherichia coli expressing beta-lactamase SHV by Etest; in short: as §1
Escherichia coli [9] = experiment: Antimicrobial activity against Escherichia coli expressing beta-lactamase CTX by Etest based on single determinant; in short: as §1
Klebsiella pneumoniae [10] = experiment: Antimicrobial activity against Klebsiella pneumoniae expressing beta-lactamase SHV by Etest based on single determinant; in short: as §2
Klebsiella pneumoniae [11] = experiment: Antimicrobial activity against Klebsiella pneumoniae expressing beta-lactamase SHV by Etest based on multiple determinants; in short: as §2
Klebsiella pneumoniae [12] = experiment: Antimicrobial activity against Klebsiella pneumoniae expressing beta-lactamase CTX by Etest based on single determinant; in short: as §2
Klebsiella pneumoniae [13] = experiment: Antimicrobial activity against Klebsiella pneumoniae expressing extended-spectrum beta-lactamase and beta-lactamase AmpC by Etest; in short: as §1
Proteus mirabilis [14] = experiment: Antimicrobial activity against Proteus mirabilis expressing extended-spectrum beta-lactamase by Etest based on single determinant; in short: as §2
Proteus mirabilis [15] = experiment: Antimicrobial activity against Proteus mirabilis expressing extended-spectrum beta-lactamase by Etest based on multiple determinants; in short: as §2
Proteus mirabilis [16] = experiment: Antimicrobial activity against Proteus mirabilis expressing beta-lactamase AmpC by Etest; in short: as §2
Escherichia coli [17] = experiment: Antimicrobial activity against Escherichia coli extended-spectrum beta-lactamase producing isolate by Etest; in short: as §1
Klebsiella pneumoniae [18] = experiment: Antimicrobial activity against Klebsiella pneumoniae expressing beta-lactamase SHV and CTX by Etest; in short: as §2
Klebsiella pneumoniae [19] = experiment: Antimicrobial activity against Klebsiella pneumoniae expressing beta-lactamase DHA by Etest; in short: as §1

SMILES | MIC50 (Escherichia coli [1]) [µg/mL] | MIC90 (Escherichia coli [1]) [µg/mL] | MIC (Escherichia coli [2]) [µg/mL] | MIC50 (Klebsiella pneumoniae [3]) [µg/mL] | MIC90 (Klebsiella pneumoniae [3]) [µg/mL] | MIC50 (Escherichia coli [4]) [µg/mL] | MIC90 (Escherichia coli [4]) [µg/mL] | MIC50 (Escherichia coli [5]) [µg/mL] | MIC90 (Escherichia coli [5]) [µg/mL] | MIC50 (Klebsiella pneumoniae [6]) [µg/mL] | MIC90 (Klebsiella pneumoniae [6]) [µg/mL] | MIC50 (Proteus mirabilis [7]) [µg/mL] | MIC90 (Proteus mirabilis [7]) [µg/mL] | MIC (Escherichia coli [8]) [µg/mL] | MIC50 (Escherichia coli [9]) [µg/mL] | MIC90 (Escherichia coli [9]) [µg/mL] | MIC50 (Klebsiella pneumoniae [10]) [µg/mL] | MIC90 (Klebsiella pneumoniae [10]) [µg/mL] | MIC (Klebsiella pneumoniae [11]) [µg/mL] | MIC50 (Klebsiella pneumoniae [12]) [µg/mL] | also measured
CO/N=C(\C(=O)N[C@@H]1C(=O)N2C(C(=O)[O-])=C(C[N+]3(C)CCCC3)CS[C@H]12)c1csc(N)n1 [CEFEPIME] | 16 (≈ 33.3 µM) | > 16 | 2 (≈ 4.16 µM) | 16 (≈ 33.3 µM) | > 16 | 16 (≈ 33.3 µM) | > 16 | 16 (≈ 33.3 µM) | > 16 | 8 (≈ 16.6 µM) | > 16 | 2 (≈ 4.16 µM) | > 16 | 2 (≈ 4.16 µM) | 16 (≈ 33.3 µM) | > 16 | ≤ 2 | > 16 | 2 (≈ 4.16 µM) | 16 (≈ 33.3 µM) | MIC90 (Klebsiella pneumoniae [12]): > 16 µg/mL; MIC (Klebsiella pneumoniae [13]): 2 µg/mL (≈ 4.16 µM); MIC (Proteus mirabilis [14]): 1 µg/mL (≈ 2.08 µM); MIC (Proteus mirabilis [15]): 1 µg/mL (≈ 2.08 µM); MIC (Proteus mirabilis [16]): 2 µg/mL (≈ 4.16 µM)
CO/N=C(\C(=O)N[C@@H]1C(=O)N2C(C(=O)O)=C(COC(C)=O)CS[C@H]12)c1csc(N)n1 [CEFOTAXIME] | > 32 | > 32 | 4 (≈ 8.78 µM) | > 32 | > 32 | > 32 | > 32 | > 32 | > 32 | > 32 | > 32 | 32 (≈ 70.3 µM) | > 32 | 4 (≈ 8.78 µM) | > 32 | > 32 | 16 (≈ 35.1 µM) | > 32 | 2 (≈ 4.39 µM) | > 32 | MIC50 (Escherichia coli [17]): > 32 µg/mL; MIC90 (Escherichia coli [17]): > 32 µg/mL; MIC90 (Klebsiella pneumoniae [12]): > 32 µg/mL; MIC50 (Klebsiella pneumoniae [18]): > 32 µg/mL; MIC90 (Klebsiella pneumoniae [18]): > 32 µg/mL; MIC (Klebsiella pneumoniae [13]): 1 µg/mL (≈ 2.2 µM); MIC (Klebsiella pneumoniae [19]): 2 µg/mL (≈ 4.39 µM); MIC (Proteus mirabilis [14]): 0.25 µg/mL (≈ 0.549 µM); MIC (Proteus mirabilis [15]): 8 µg/mL (≈ 17.6 µM); MIC (Proteus mirabilis [16]): 16 µg/mL (≈ 35.1 µM)
CC(C)(O/N=C(\C(=O)N[C@@H]1C(=O)N2C(C(=O)[O-])=C(C[n+]3ccccc3)CS[C@H]12)c1csc(N)n1)C(=O)O [CEFTAZIDIME] | > 32 | > 32 | 4 (≈ 7.32 µM) | 32 (≈ 58.5 µM) | > 64 | 16 (≈ 29.3 µM) | 64 (≈ 117 µM) | 32 (≈ 58.5 µM) | 64 (≈ 117 µM) | 32 (≈ 58.5 µM) | > 64 | 64 (≈ 117 µM) | > 64 | 16 (≈ 29.3 µM) | 16 (≈ 29.3 µM) | 64 (≈ 117 µM) | 8 (≈ 14.6 µM) | > 64 | 16 (≈ 29.3 µM) | 32 (≈ 58.5 µM) | MIC50 (Escherichia coli [17]): 32 µg/mL (≈ 58.5 µM); MIC90 (Escherichia coli [17]): > 64 µg/mL; MIC90 (Klebsiella pneumoniae [12]): > 64 µg/mL; MIC50 (Klebsiella pneumoniae [18]): 64 µg/mL (≈ 117 µM); MIC90 (Klebsiella pneumoniae [18]): > 64 µg/mL; MIC (Klebsiella pneumoniae [13]): 4 µg/mL (≈ 7.32 µM); MIC (Klebsiella pneumoniae [19]): 64 µg/mL (≈ 117 µM); MIC (Proteus mirabilis [14]): 2 µg/mL (≈ 3.66 µM); MIC (Proteus mirabilis [15]): 2 µg/mL (≈ 3.66 µM); MIC (Proteus mirabilis [16]): 64 µg/mL (≈ 117 µM)
CO/N=C(\C(=O)N[C@@H]1C(=O)N2C(C(=O)O)=C(CSc3nc(=O)c(O)nn3C)CS[C@H]12)c1csc(N)n1 [CEFTRIAXONE] | > 32 | > 32 | 4 (≈ 7.21 µM) | > 32 | > 32 | > 32 | > 32 | > 32 | > 32 | > 32 | > 32 | 8 (≈ 14.4 µM) | 32 (≈ 57.7 µM) | 4 (≈ 7.21 µM) | > 32 | > 32 | 8 (≈ 14.4 µM) | > 32 | 2 (≈ 3.61 µM) | > 32 | MIC50 (Escherichia coli [17]): > 32 µg/mL; MIC90 (Escherichia coli [17]): > 32 µg/mL; MIC90 (Klebsiella pneumoniae [12]): > 32 µg/mL; MIC50 (Klebsiella pneumoniae [18]): > 32 µg/mL; MIC90 (Klebsiella pneumoniae [18]): > 32 µg/mL; MIC (Klebsiella pneumoniae [13]): 2 µg/mL (≈ 3.61 µM); MIC (Klebsiella pneumoniae [19]): 1 µg/mL (≈ 1.8 µM); MIC (Proteus mirabilis [14]): 1 µg/mL (≈ 1.8 µM); MIC (Proteus mirabilis [15]): 2 µg/mL (≈ 3.61 µM); MIC (Proteus mirabilis [16]): 8 µg/mL (≈ 14.4 µM)
